Experimental data collected from several papers.
Compare with care: the assays were run in different laboratories.
Target: Serine/threonine-protein kinase 3 (STK3, Homo sapiens, UniProt Q13188)
Residues used in one study (Q13188 1-491): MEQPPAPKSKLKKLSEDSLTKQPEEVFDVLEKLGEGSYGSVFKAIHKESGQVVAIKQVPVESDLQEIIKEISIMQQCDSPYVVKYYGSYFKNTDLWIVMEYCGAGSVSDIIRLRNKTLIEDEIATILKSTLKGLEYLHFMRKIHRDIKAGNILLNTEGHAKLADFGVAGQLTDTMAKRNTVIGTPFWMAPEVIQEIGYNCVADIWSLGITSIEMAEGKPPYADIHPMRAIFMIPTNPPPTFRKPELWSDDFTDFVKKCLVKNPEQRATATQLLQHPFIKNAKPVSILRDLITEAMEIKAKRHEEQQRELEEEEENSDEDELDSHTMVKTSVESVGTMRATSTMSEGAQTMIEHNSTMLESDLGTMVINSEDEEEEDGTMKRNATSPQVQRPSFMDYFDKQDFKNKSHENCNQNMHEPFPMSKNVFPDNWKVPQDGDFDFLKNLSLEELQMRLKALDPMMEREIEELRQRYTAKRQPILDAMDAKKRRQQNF

| Compound | read-out | method | concentration | remaining binding [%] |
| --- | --- | --- | --- | --- |
| C[C@H]1CCN(c2nccc(-c3cnn4ncccc34)n2)C1 | binding |  | 1 µM | 92 |
| c1cncc(-c2cccc(Nc3nccc(NC4CCCCC4)n3)c2)c1 | binding | competition with immobilised ligand | 10 µM | 12 |
| O=C(Nc1c[nH]nc1C(=O)NC1CCNCC1)c1cc(F)cc(F)c1 | binding | competition with immobilised ligand | 1 µM | 100 |
| COc1ccnn2ncc(-c3ccnc(N(C)C)n3)c12 | binding |  | 1 µM | 100 |
| COc1ccc2c(c1)O[C@@H](c1ccc(OC)c(OC)c1)C[C@H]2NC(=O)C1(c2ccc3c(c2)OC(F)(F)O3)CC1 | cell-free assay | competition with immobilised ligand | 1 µM | 96 |
| CN(c1nccc(-c2cnn3ncccc23)n1)C1CC1 | binding |  | 1 µM | 98 |
| C[C@H](c1ccnc(Nc2nc3ccc(-c4cc(N(C)C)ncn4)cc3[nH]2)c1)N1CCN(C(=O)CC(F)(F)F)CC1 | cell-free assay | competition with immobilised ligand | 0.1 µM | 93 |
| CC1CCCN1c1nccc(-c2cnn3ncccc23)n1 (stereo not shown) | binding |  | 1 µM | 100 |
| CCN1CCN(Cc2ccc(C(=O)Nc3ccc(C)c(Oc4ccc5c(c4)CC(=O)N5)c3)cc2C(F)(F)F)CC1 | binding | competition with immobilised ligand | 1 µM | 14 |
| c1cnn2ncc(-c3ccnc(N4CCC45COC5)n3)c2c1 | binding |  | 1 µM | 81 |
| C[C@H](c1ccc(F)cc1)N(Cc1cccc(C(=O)O)c1)C(=O)c1cnc2ccccc2c1 | cell-free assay | competition with immobilised ligand | 1 µM | 100 |
| Cc1cnc(Nc2ccc(C(=O)N3CCC(N4CCCC4)CC3)cc2)nc1-c1cc2ccccc2s1 | binding | competition with immobilised ligand | 1 µM | 75 |
| CNC(=O)[C@@H]1CC[C@@H](n2c(-c3ccc4cnccc4c3)nc3ccc(C(=O)NCc4cccc(C(N)=O)c4)cc32)C1 | binding | competition with immobilised ligand | 1 µM | 100 |
| COc1ncc2cc3ccccc3nc2c1C#N | cell-free assay | competition with immobilised ligand | 5 µM | 99 |
| COc1cc(-c2cn(C3CCc4ccccc4N(CC(F)(F)F)C3=O)nn2)ccc1-n1ccc(C)n1 (stereo not shown) | cell-free assay | competition with immobilised ligand | 1 µM | 84 |
| N[C@@H]1CCN(c2nccc(-c3cnn4ncccc34)n2)C1 | binding |  | 1 µM | 98 |
| O=C(c1ccc(Nc2ncc(Cl)c(-c3ccc(Cl)s3)n2)cc1)N1CCC(N2CCCC2)CC1 | binding | competition with immobilised ligand | 1 µM | 16 |
| FC(F)(F)Oc1cccc(-c2cnc3ccc(-c4ccncc4)nn23)c1 | cell-free assay | competition with immobilised ligand | 5 µM | 58 |
| O=C(O)c1cc(-c2ccc(C3CCNCC3)cc2)c2ccc(-c3ccc(C(F)(F)F)cc3)cc2c1 | cell-free assay | competition with immobilised ligand | 1 µM | 100 |
| Cc1cnn2ncc(-c3ccnc(N(C)C)n3)c2c1 | binding |  | 1 µM | 100 |
| CNC(=O)Nc1ccc2c(c1)[C@@]1(CC2)OC(=O)N(CC(=O)N(Cc2ccc(F)cc2)[C@@H](C)C(F)(F)F)C1=O | cell-free assay | competition with immobilised ligand | 1 µM | 97 |
| O=C(NCCCN1CCOCC1)c1ccc(Nc2nccc(-c3cc4ccccc4s3)n2)cc1 | binding | competition with immobilised ligand | 1 µM | 88 |
